Series [1] deals with T1, Mas-related G-protein coupled receptor member X2 (Homo sapiens) (UniProt Q96LB1).
T1 sequence (whole entry): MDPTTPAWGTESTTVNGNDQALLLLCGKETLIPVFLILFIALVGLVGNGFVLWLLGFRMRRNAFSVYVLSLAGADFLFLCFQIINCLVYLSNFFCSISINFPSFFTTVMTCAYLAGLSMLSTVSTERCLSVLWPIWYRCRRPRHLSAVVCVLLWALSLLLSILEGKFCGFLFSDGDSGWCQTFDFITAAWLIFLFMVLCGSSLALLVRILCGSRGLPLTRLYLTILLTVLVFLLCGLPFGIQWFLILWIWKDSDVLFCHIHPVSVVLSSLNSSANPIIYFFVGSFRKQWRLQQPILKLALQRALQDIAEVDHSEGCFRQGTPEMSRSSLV
In words: Agonist activity at MRGPRX2 receptor in human LAD2 cells assessed as increase in degranulation incubated for 30 mins by beta-hexosaminidase assay. The series is classed as functional, cell-based. As to conditions: filed as agonist. The gist of the method:
(§1)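 β-Hexosaminidase release: LAD2 cells in fresh medium 18 h, washed in Tyrode's buffer pH 7.4, 10,000 cells/well; drug (single concentration or 8-point curve) added in triplicate, 30 min 37°C; supernatant and Triton X-100 lysate each reacted with NAG in citrate pH 4.5 for 90 min 37°C, stopped with carbonate pH 10, A405; % release = released/total ×100, minus vehicle.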

Series [2] addresses T1, Mas-related G-protein coupled receptor member X2 (Homo sapiens). Kind of series: Agonist activity at MRGPRX2 receptor in human LAD2 cells assessed as increase in degranulation incubated for 30 mins in presence of naloxone by beta-hexosaminidase assay. The series is classed as functional, cell-based. In outline: as §1
In series [3] the test system is HTLA. Kind of series: Agonist activity at MRGPRX2 D184E mutant (unknown origin) expressed in HTLA cells assessed as induction of beta-arrestin 2 recruitment incubated for 18 to 24 hrs by PRESTO-Tango assay. In kind it is cell-based. The conditions noted are these: Homo sapiens, time 18-24 hrs. In outline:
(§2)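 β-arrestin2 recruitment by PRESTO-Tango: HTLA cells transiently transfected (calcium phosphate) with codon-optimized MRGPRX2-Tango (WT or point mutant) or MRGPRB2-Tango, plated next day 20,000 cells/well on poly-L-lysine; drug in HBSS/20 mM HEPES/0.3% BSA pH 7.4 for 18–24 h; Bright-Glo luminescence (RLU); curves n=3 in triplicate, mutants n=4 in triplicate.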

Series [4] concerns the target T2, Mas-related G-protein coupled receptor member X2 (Homo sapiens, UniProt Q96LB1).
T2 sequence (Q96LB1 whole entry): T1 sequence (whole entry)
Kind of series: Agonist activity at MRGPRX2 (unknown origin) expressed in HTLA cells assessed as induction of beta-arrestin 2 recruitment incubated for 18 to 24 hrs by PRESTO-Tango assay. As to conditions: read-out: pEC50 (converted). In kind it is functional, cell-based. (In general: Arrestin recruitment assays detect the binding of arrestin to an activated receptor.)

For series [5], the target named is T1, Mas-related G-protein coupled receptor member X2 (Homo sapiens). In words: Agonist activity at MRGPRX2 receptor in human LAD2 cells transfected with MRGPRX2 siRNA assessed as increase in degranulation incubated for 30 mins by beta-hexosaminidase assay. The series is classed as functional, cell-based. The gist of the method: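 LAD2 cells (1.2 million/well) transfected with 25 nM MRGPRX2 siRNA pool or non-targeting pool, 72 h; 200,000 cells taken for β-hexosaminidase assay with EC80 concentration of agonist, 30 min 37°C; knockdown checked by qRT-PCR on 1 million cells; fold change % degranulation versus DMSO; two-way ANOVA with Sidak test.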

The target of series [6] is T2, Mas-related G-protein coupled receptor member X2. Kind of series: Agonist activity at N-terminal Flag-tagged human MRGPRX2 receptor expressed in tetracycline-induced FLP-IN/T-REX 293 cells assessed as increase in intracellular calcium release by FLIPR assay. In kind it is functional, cell-based. The conditions noted are these: read-out: EC50. Background: Calcium flux is commonly read through the fluorescence of an indicator in the cells.

Series [7] concerns HTLA. In words: Agonist activity at MRGPRX2 D184N mutant (unknown origin) expressed in HTLA cells assessed as induction of beta-arrestin 2 recruitment incubated for 18 to 24 hrs by PRESTO-Tango assay. In kind it is cell-based. As to conditions: Homo sapiens, time 18-24 hrs. In outline: as §2
Series [8] concerns the target Kappa-type opioid receptor (Homo sapiens, UniProt P41145). Kind of series: Agonist activity at KOR (unknown origin) by Glo sensor assay. In kind it is functional.
Series [9] deals with HTLA. Kind of series: Agonist activity at MRGPRX2 E164Q mutant (unknown origin) expressed in HTLA cells assessed as induction of beta-arrestin 2 recruitment incubated for 18 to 24 hrs by PRESTO-Tango assay. In kind it is cell-based. As to conditions: Homo sapiens, filed as agonist, time 18-24 hrs. In outline: as §2
Series [10] in a line: Cytotoxicity against HTLA cells expressing MRGPRX2 (unknown origin) at 1 uM after 24 hrs. In kind it is toxicity, cell-based. As to conditions: human.

The source made the active and inactive calls. The rule behind the calls is not given here.

Kappa-type opioid receptor, sequence (P41145 whole entry): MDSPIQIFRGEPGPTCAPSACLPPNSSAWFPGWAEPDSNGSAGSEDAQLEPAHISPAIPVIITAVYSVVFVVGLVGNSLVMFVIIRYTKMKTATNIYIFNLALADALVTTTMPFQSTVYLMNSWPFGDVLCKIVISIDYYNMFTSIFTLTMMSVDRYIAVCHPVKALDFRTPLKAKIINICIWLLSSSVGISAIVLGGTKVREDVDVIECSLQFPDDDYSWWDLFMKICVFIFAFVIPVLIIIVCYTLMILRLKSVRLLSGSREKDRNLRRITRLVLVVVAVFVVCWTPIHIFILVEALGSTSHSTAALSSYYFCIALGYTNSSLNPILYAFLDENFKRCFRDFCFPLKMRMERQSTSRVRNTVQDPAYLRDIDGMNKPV

For `CC[C@H](C)[C@H](NC(=O)[C@H](CCCNC(=N)N)NC(=O)[C@H](CCCNC(=N)N)NC(=O)[C@H](CC(C)C)NC(=O)[C@H](Cc1ccccc1)NC(=O)CNC(=O)CNC(=O)[C@@H](N)Cc1ccc(O)cc1)C(=O)N[C@@H](CCCNC(=N)N)C(=O)N1CCC[C@H]1C(=O)N[C@@H](CCCCN)C(=O)N[C@@H](CC(C)C)C(=O)N[C@@H](CCCCN)C(=O)O` [ANALOG OF DYNORPHIN A], the result (in series [1]; with HTLA [9]) was Active. Besides, the outcome (in series [2]; in the series on HTLA [3]; in series [5]; in the series on HTLA [7]) was inactive. Besides, the figures for the EC50 in series [4], in [6] and in series [8] were 30200 nM, 1100 nM and 0.006 nM, respectively.

Turning to `C[C@@H]1C[C@H]2Cc3ncc(-c4ccc5c(n4)C[C@@H]4C[C@@H](C)C[C@]56NCCC[C@H]46)cc3[C@]3(C1)NCCC[C@H]23` [COMPLANADINE A], the EC50 in [4] was 692 nM; in series [6], 18000 nM. Besides, the Activity entry in [10] was “Toxic”.

The record behind these values is ChEMBL document CHEMBL5661985, “In silico design of novel probes for the atypical opioid receptor MRGPRX2” (Nat Chem Biol, 2017).
